Screening data deposited in PubChem by Johns Hopkins Ion Channel Center.
Hits are enriched below; roughly 3.5% of the tested compounds scored in any of these assays.
RGS4 block = inhibitors of human RGS4 | 0.45% of 310,000 active | P49798 | B-score at 10 µM | HEK293 M3R/RGS4 inducible, Fluo-4 calcium flux; stronger effect = higher value; triggered by carbachol at its EC20;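 active = B-score, a plate-corrected calcium signal, over three deviations above library mean, with baseline fluorescence within five deviations of library mean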;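 note: RGS4 expression induced by doxycycline in cells with stable M3 receptor; B-score is computed from the integrated fluorescence ratio over baseline after carbachol; higher B-score means a larger calcium signal and so more RGS4 inhibition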
MrgX1 antag = blocks BAM8-22 activation of human MrgX1 receptor; 1.3% of 310,000 active; MRGX1-HEK293 calcium flux, Fluo-4, BAM8-22 antagonism; stronger effect = lower value; B-score at 10 µM;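 active = calcium-response B-score plate-corrected more than 3 library SD below zero, starting fluorescence within 5 deviations, no agonist response on first addition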;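 note: peak minus trough fluorescence over baseline after final BAM8-22 challenge near maximal dose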
Target sequence (Q96LB2 whole entry, looked up): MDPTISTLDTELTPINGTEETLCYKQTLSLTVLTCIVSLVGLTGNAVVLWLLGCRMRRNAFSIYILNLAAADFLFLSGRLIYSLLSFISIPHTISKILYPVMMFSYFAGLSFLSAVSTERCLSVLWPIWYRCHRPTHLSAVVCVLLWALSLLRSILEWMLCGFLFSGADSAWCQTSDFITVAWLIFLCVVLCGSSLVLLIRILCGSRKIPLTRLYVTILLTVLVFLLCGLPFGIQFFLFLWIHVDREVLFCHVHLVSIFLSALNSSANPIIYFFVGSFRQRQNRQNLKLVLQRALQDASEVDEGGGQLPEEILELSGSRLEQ
MrgX1 allo act = human MrgX1 positive allosteric modulation, primary screen | Q96LB2 | MrgX1-HEK293, Fluo-4 calcium flux, FDSS; stronger effect = higher value | B-score at 10 µM | 0.63% of 310,000 active;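 active = plate-corrected calcium response at least 3 library SD above typical, normal starting fluorescence, not activating the receptor alone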;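 note: compound read alongside a low EC10 to EC30 dose of BAM8-22 agonist; peak minus trough fluorescence over baseline measured at the second addition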
RGS4 act = potentiators or activators of RGS4 | HEK293 M3R/inducible RGS4, carbachol calcium flux Fluo4; stronger effect = lower value | B-score at 10 µM | 0.92% of 310,000 active | AID 463111;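 active = B-score of the integrated calcium signal more than 4 SD below the library mean, with starting fluorescence not abnormally high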;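 note: negative B-score means reduced calcium response which marks RGS4 activation or potentiation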
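Material: Inducible-RGS4 HEK293 cells carrying M3 receptor; also added: carbachol at ECmax as muscarinic agonist stimulus; incubation: compound preincubation 20 min at room temperature before agonist; signal: Fluo4-AM (2 µM) calcium-flux fluorescence, kinetic read; measure: integrated calcium ratio converted to B score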
MrgX1 agonist = agonists of human MrgX1 receptor; 0.44% of 310,000 active; Q96LB2; B-score at 10 µM; MrgX1-HEK293 cells, Fluo-4 calcium fluorescence, agonist mode; stronger effect = higher value;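 active = calcium response B-score plate-corrected fluorescence ratio at least 3 library SD, with starting fluorescence B-score inside 5 SD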
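Test system: HEK293 cells stably expressing human MrgX1 receptor; amount: 15,000 cells per well; doses: compound delivered in addition one of three; times: overnight plating before 1 h dye loading; detection: Fluo-4 NW calcium-flux fluorescence, kinetic read; read-out basis: B-scored fluorescence response ratio; controls: positive and negative controls per plate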
MrgX1 allo conf = human MrgX1 positive allosteric modulation, re-confirmation; shares compounds with MrgX1 allo act; MrgX1-HEK293, Fluo-4 calcium fluorescence, FDSS; activation (ratio percentage), % at 10 µM; 13% of 1,200 active;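 active = ratio at least 3 SD above the weak peptide control, stable starting fluorescence, no direct agonism earlier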;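 note: compound followed by low BAM8-22 agonist challenge near EC20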
HEK293 Ca flux = MrgX1 antagonist counter-screen hit in parental HEK293 cells | shares compounds with MrgX1 antag | fluorescence ratio F(max-min)/F0 at 10 µM | 2% of 4,000 active | Fluo-4 calcium fluorescence, FDSS | AID 624111;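 active = duplicate-averaged calcium fluorescence ratio at least three times the standard deviation of buffer wells, a nonspecific response in parental cells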
HEK293 Ca counter = counter-screen for MrgX1 allosteric activators: effect in parental HEK293 cells; parental HEK293 calcium flux, Fluo-4 fluorescence ratio; stronger effect = higher value; shares compounds with MrgX1 antag; AID 624114; 0.4% of 4,000 active; fluorescence ratio F(max-min)/F0 at 10 µM;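 active = calcium fluorescence ratio, averaged over duplicates, at least 3 SD of the buffer-well ratio, meaning a nonspecific response in receptor-free cells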;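 note: untransfected parental HEK293 lacking MrgX1 used as counterscreen for MrgX1 allosteric activators; fluorescence change taken during the second addition on a kinetic imager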
HEK293 Ca cntr2 = counter-screen for MrgX1 activators: effect in parental HEK293 cells; shares compounds with MrgX1 antag; Fluo-4 calcium fluorescence (FDSS); stronger effect = higher value; fluorescence ratio F(max-min)/F0 at 10 µM; 8.7% of 4,000 active; AID 624115;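 active = calcium fluorescence ratio at least three times the spread of buffer wells, meaning a non-specific response in parental cells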
An asterisk follows results filed as active; i = inactive; x = no result given.

SMILES	RGS4 block	MrgX1 antag	MrgX1 allo act	RGS4 act	MrgX1 agonist	MrgX1 allo conf	HEK293 Ca flux	HEK293 Ca counter	HEK293 Ca cntr2
Cc1nn(CC(=O)NCCc2ccco2)c(=O)c2nn(-c3ccccc3)c(C)c12	i	i	i	i	i	x	x	x	x
COCCN(C(=S)Nc1cc(C)cc(C)c1)C(C)c1ccco1 (centres undefined)	i	i	8.2*	i	i	i	i	i	i
CCCn1c(=O)c(C(=O)Nc2cccc(C)c2)c(O)c2ccccc21	i	i	7.2*	i	i	i	i	i	i
CN(CCOc1ccc(Cl)c(Cl)c1)Cc1ccccc1	i	i	i	i	i	x	x	x	x
Cc1ccc(-n2c(COc3cccc(C)c3)n[nH]c2=S)cc1	i	i	11*	i	i	i	i	i	i
Cc1ccc(NC(=O)c2nc[nH]c2C(=O)N2CCC(C)CC2)cc1	i	i	9.1*	i	i	i	i	i	i
COc1ccc2cc(CN(CCc3ccccc3)Cc3nnnn3Cc3ccco3)c(=O)[nH]c2c1	i	i	i	i	i	x	x	x	x
COc1cccc(N2CCN(c3ccc4nnc(CCC(=O)Nc5ccccn5)n4n3)CC2)c1	i	i	7.5*	i	i	i	i	i	i
CCOC(=O)c1c(C)nc2ccccc2c1-c1ccccc1	i	i	7.6*	i	i	i	i	i	i
O=C1NC(Cc2ccccc2)C(=O)Nc2ccc(Br)cc21 (centres undefined)	i	i	9.1*	i	i	i	i	i	i
NC(=O)c1ccsc1NC(=O)COC(=O)Cc1c[nH]c2ccccc12	i	i	8.9*	i	i	27%*	i	i	i
COC(=O)c1c(-c2ccc(F)cc2)csc1NC(=O)c1ccco1	i	i	22*	i	i	22%*	i	i	i
N#Cc1ccc(-c2ccco2)nc1SCC(=O)c1ccc(Cl)cc1	i	i	8.4*	i	i	i	0.48*	i	i
Cc1cc(C)c(S(=O)(=O)Nc2ccc(O)cc2)c(C)c1	i	i	i	i	i	x	x	x	x
Cn1c(=O)c2[nH]c(-c3cccnc3)nc2n(C)c1=O	i	i	i	i	i	x	x	x	x
COc1cccc(/C=N/n2c(SC)nnc2-c2ccccc2)c1O	i	i	20*	i	i	154%*	i	i	i
COC(=O)CNC(=O)CSc1nc2sc(-c3ccccc3)cc2c(=O)n1-c1ccccc1	i	i	11*	i	i	i	i	i	i
Cc1ccc(NC(=O)c2ccccc2O)cc1	i	i	11*	i	i	i	i	i	i
O=[N+]([O-])c1ccc(/C=[N+](\[O-])[C@@H]2CCCC[C@@H]2/[N+]([O-])=C/c2ccc([N+](=O)[O-])o2)o1	i	i	i	i	i	x	x	x	x
c1ccc2nc(-c3ccc(-n4ccnc4)cc3)ccc2c1	i	i	8.9*	i	i	i	i	i	i
COc1ccccc1C(CNC(=O)c1cccc(S(=O)(=O)Nc2ccc(C)cc2)c1)N1CCCC1 (centres undefined)	i	i	i	i	i	x	x	x	x
CCOc1ccc(C(=O)NCC(=O)OCC(=O)N2CCC(C)CC2)cc1	i	i	8*	i	i	i	i	i	i
CC1CCN(c2nnc(N3CCC(C)CC3)c3ccccc23)CC1	i	i	i	i	i	x	x	x	x
